pKi: −log10 of the molar value.
Columns and labels:
D(2) dopamine receptor = D(2) dopamine receptor (Rattus norvegicus, UniProt P61169); test: Displacement of [3H]spiperone from D2 receptor in rat striatum by liquid scintillation counting analysis
Procedure, shortened: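 Rat striatal membranes with [3H]-spiperone. Compounds were tested in triplicate at 7–8 concentrations (10⁻¹¹–10⁻⁴). Ki values were calculated.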

[1] = target: T1, 5-hydroxytryptamine receptor 1A (Rattus norvegicus, UniProt P19327); test: Displacement of [3H]-8-OH-DPAT from 5-HT1A receptor in rat hippocampal membrane by liquid scintillation analysis; type: cell membranes, Hippocampus
T1 sequence (P19327 whole entry): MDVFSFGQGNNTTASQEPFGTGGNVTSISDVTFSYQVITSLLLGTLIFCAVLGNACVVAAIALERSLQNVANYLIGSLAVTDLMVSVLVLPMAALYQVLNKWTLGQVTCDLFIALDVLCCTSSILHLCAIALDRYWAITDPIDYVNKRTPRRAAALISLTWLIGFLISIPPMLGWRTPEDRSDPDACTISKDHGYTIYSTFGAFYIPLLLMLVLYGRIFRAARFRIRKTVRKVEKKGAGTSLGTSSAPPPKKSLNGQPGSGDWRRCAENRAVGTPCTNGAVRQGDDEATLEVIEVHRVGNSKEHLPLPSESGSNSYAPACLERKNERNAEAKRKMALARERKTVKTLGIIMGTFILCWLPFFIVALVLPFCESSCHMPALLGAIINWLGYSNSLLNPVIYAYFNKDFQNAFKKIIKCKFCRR
Procedure, shortened: (§1)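 Native rat membranes were used: hippocampus with [3H]-8-OH-DPAT (170 Ci/mmol) and 5-HT for non-specific binding; cortex with [3H]-ketanserin (88.0 Ci/mmol) and methysergide; hypothalamus with [3H]-5-CT (34.5 Ci/mmol) and 5-HT. Compounds were tested in triplicate at 7–8 concentrations (10⁻¹¹–10⁻⁴ M). Read-out was liquid scintillation counting. Ki came from nonlinear regression with Cheng-Prusoff, as the mean of at least two experiments.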

[2] = target: 5-hydroxytryptamine receptor 2A (Rattus norvegicus, UniProt P14842); test: Displacement of [3H]ketanserin from 5-HT2A receptor in rat cortical membrane by liquid scintillation analysis; type: cell membranes; procedure, shortened: as §1
5-hydroxytryptamine receptor 2A, sequence (P14842 whole entry): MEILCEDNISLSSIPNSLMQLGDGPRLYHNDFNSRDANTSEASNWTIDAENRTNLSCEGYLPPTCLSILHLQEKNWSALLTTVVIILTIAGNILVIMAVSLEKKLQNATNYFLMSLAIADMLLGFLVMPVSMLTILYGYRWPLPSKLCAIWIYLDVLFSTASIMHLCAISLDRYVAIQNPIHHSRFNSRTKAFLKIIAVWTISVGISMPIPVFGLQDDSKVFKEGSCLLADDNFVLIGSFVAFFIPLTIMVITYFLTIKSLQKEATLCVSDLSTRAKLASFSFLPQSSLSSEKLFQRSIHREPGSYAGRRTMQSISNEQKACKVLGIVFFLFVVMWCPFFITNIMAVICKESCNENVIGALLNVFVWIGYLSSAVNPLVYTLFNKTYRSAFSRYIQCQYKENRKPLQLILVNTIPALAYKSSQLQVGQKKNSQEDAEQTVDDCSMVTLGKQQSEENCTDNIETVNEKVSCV

[3] = target: 5-hydroxytryptamine receptor 7 (Rattus norvegicus, UniProt P32305); test: Displacement of [3H]-5-CT from 5-HT7 receptor in rat hypothalamic membrane by liquid scintillation analysis; type: cell membranes; procedure, shortened: as §1
5-hydroxytryptamine receptor 7, sequence (P32305 whole entry): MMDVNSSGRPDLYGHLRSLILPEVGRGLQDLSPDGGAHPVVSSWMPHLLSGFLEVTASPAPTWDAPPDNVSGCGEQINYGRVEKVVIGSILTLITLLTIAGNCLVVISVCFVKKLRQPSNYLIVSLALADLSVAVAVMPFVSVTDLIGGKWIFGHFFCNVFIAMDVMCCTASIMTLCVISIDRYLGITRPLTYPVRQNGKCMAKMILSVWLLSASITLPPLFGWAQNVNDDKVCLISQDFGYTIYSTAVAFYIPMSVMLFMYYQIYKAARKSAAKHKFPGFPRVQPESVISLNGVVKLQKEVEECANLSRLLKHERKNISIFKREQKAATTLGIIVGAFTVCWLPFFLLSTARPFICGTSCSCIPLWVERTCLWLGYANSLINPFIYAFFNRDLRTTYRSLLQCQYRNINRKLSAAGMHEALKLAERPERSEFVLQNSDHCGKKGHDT

[4] = target: D(1A) dopamine receptor (Homo sapiens) (UniProt P21728); test: Displacement of [3H]SCH23390 from human D1 receptor expressed in CHO cells at 1 uM by scintillation counting analysis; type: cell-based
D(1A) dopamine receptor (Homo sapiens), sequence (P21728 whole entry): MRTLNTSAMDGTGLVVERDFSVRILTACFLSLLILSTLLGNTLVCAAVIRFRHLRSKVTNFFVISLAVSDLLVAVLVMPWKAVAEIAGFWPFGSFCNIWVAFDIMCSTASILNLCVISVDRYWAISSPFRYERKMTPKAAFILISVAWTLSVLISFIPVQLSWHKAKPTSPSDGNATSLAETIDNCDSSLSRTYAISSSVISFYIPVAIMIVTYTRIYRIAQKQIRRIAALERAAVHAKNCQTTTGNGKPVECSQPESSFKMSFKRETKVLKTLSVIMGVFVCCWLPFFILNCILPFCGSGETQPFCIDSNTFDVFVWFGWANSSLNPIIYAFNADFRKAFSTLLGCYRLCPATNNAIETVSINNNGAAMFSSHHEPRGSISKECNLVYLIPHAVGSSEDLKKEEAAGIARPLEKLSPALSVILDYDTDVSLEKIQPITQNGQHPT
Procedure, shortened: (§2)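 Extended binding screen run by a contract lab. Receptors were cloned human: 5-HT1A, 5-HT2A, 5-HT2C and H1 in HEK-293 cells; D1, α1, α2C and M3 in CHO cells; 5-HT6/7 and D2/3/4 in CHO cells. Radioligand displacement was done at a single 1.0E-06 concentration in duplicate. Results are mean % inhibition of control specific binding.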

[5] = target: D(2) dopamine receptor (Homo sapiens) (UniProt P14416); test: Displacement of [3H]methylspiperione from human D2 receptor expressed in CHO cells at 1 uM by scintillation counting analysis; type: cell-based; procedure, shortened: as §2
D(2) dopamine receptor (Homo sapiens), sequence (P14416 whole entry): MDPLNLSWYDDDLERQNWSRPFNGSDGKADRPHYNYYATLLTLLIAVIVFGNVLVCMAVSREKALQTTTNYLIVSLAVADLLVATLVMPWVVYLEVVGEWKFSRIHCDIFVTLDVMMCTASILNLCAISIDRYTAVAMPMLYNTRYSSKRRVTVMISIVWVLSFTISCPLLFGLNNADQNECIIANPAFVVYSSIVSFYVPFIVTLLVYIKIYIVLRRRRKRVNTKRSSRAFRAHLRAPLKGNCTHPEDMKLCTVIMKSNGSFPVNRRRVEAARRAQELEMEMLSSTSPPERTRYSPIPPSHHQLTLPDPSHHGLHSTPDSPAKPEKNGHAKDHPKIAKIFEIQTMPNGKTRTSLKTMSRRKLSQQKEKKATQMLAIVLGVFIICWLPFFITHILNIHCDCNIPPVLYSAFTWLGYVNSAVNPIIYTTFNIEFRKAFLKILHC

[6] = target: D(3) dopamine receptor (Homo sapiens) (UniProt P35462); test: Displacement of [3H]methylspiperione from human D3 receptor expressed in CHO cells at 1 uM by scintillation counting analysis; type: cell-based; procedure, shortened: as §2
D(3) dopamine receptor (Homo sapiens), sequence (P35462 whole entry): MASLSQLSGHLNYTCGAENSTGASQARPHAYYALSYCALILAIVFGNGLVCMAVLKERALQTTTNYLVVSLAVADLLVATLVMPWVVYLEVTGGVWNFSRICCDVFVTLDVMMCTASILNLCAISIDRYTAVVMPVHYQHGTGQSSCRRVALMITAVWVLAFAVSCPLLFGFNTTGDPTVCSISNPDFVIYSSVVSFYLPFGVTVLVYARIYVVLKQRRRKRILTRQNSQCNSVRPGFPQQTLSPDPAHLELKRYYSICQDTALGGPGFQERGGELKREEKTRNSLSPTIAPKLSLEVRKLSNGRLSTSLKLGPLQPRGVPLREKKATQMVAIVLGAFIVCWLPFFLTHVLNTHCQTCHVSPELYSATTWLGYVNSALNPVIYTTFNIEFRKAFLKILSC

[7] = target: T2, D(4) dopamine receptor (Homo sapiens) (UniProt P21917); test: Displacement of [3H]methylspiperione from human D4 receptor expressed in CHO cells at 1 uM by scintillation counting analysis; type: cell-based; procedure, shortened: as §2
T2 sequence (whole entry): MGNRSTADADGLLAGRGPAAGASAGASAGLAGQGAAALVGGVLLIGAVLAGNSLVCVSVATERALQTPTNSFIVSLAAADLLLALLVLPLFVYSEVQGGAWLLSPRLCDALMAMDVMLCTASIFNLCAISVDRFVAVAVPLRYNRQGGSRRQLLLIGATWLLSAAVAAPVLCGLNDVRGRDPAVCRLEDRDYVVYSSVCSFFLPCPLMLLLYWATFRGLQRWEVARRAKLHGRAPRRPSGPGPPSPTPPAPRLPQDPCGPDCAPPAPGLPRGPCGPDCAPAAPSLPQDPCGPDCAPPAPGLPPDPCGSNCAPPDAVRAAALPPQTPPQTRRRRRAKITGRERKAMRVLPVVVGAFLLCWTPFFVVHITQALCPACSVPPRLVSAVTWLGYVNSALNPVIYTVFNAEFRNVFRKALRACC

[8] = target: T3, 5-hydroxytryptamine receptor 2C (Homo sapiens) (UniProt P28335); test: Displacement of [3H]-mesulergine from human cloned 5HT2C receptor expressed in HEK293 cells at 1 uM by scintillation counting analysis; type: cell-based; procedure, shortened: as §2
T3 sequence (whole entry): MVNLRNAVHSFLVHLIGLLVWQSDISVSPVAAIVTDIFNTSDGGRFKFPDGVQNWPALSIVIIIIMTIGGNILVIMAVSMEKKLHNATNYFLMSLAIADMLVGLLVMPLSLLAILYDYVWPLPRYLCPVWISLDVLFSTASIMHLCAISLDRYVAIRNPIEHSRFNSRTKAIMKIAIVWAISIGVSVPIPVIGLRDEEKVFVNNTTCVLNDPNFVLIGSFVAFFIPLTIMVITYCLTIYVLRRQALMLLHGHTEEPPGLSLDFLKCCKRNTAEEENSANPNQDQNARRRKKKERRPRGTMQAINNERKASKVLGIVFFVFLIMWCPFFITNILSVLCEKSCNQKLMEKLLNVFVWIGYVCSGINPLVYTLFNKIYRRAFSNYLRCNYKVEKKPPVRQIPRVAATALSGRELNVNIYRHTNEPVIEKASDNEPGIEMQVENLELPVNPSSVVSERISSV

[9] = target: 5-hydroxytryptamine receptor 6 (Homo sapiens) (UniProt P50406); test: Displacement of [3H]LSD from human 5HT6 receptor expressed in CHO cells at 1 uM by scintillation counting analysis; type: cell-based; procedure, shortened: as §2
5-hydroxytryptamine receptor 6 (Homo sapiens), sequence (P50406 whole entry): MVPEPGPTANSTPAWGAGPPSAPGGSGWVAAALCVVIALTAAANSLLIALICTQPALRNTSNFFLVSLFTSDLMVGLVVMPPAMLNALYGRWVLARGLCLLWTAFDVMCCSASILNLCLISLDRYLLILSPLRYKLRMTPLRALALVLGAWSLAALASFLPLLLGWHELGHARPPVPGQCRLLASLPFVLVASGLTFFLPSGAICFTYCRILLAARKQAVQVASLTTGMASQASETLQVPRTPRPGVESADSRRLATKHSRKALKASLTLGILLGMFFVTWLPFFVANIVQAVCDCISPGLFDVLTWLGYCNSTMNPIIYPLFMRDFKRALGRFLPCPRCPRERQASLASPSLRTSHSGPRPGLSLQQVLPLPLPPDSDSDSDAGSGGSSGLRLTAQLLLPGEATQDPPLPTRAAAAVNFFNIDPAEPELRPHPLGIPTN

[10] = target: 5-hydroxytryptamine receptor 7 (Homo sapiens) (UniProt P34969); test: Displacement of [3H]LSD from human 5HT7 receptor expressed in CHO cells at 1 uM by scintillation counting analysis; type: cell-based; procedure, shortened: as §2
5-hydroxytryptamine receptor 7 (Homo sapiens), sequence (P34969 whole entry): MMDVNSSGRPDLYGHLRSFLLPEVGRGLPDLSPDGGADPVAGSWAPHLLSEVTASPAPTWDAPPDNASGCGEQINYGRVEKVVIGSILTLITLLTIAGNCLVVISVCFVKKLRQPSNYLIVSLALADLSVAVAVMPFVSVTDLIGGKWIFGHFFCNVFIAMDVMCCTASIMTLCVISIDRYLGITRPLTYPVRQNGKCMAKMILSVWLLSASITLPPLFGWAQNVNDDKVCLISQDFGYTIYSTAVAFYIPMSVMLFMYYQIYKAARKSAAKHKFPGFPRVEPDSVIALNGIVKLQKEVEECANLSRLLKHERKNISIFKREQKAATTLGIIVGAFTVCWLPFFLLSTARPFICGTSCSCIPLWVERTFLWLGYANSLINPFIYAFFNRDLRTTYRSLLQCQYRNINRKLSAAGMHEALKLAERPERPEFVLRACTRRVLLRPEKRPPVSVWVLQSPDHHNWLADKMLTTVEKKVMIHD

[11] = target: Adrenergic receptor alpha-1 (Homo sapiens) (UniProt P35348+P25100+P35368); test: Displacement of [3H]prazosin from human alpha1-adrenergic receptor expressed in CHO cells at 1 uM by scintillation counting analysis; type: cell-based; procedure, shortened: as §2
[12] = target: Muscarinic acetylcholine receptor M3 (Homo sapiens) (UniProt P20309); test: Displacement of [3H]-4-DAMP from human muscarinic M3 receptor expressed in CHO cells at 1 uM by scintillation counting analysis; type: cell-based; procedure, shortened: as §2
Muscarinic acetylcholine receptor M3 (Homo sapiens), sequence (P20309 whole entry, looked up): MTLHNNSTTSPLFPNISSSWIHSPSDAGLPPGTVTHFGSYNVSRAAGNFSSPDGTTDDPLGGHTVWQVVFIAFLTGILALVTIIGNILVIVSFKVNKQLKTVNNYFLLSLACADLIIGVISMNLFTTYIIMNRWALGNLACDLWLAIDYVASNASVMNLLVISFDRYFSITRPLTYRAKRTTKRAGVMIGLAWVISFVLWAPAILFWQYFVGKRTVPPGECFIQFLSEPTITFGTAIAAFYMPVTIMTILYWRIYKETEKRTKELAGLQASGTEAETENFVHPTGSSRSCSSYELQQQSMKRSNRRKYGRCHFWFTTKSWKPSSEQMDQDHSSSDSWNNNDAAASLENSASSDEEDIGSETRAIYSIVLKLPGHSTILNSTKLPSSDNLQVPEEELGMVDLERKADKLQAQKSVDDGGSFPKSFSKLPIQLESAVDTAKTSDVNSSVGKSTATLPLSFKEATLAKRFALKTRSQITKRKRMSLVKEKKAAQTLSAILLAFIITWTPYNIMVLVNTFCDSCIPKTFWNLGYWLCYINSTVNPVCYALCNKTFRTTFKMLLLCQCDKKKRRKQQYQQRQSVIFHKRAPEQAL

[13] = target: Histamine H1 receptor (Homo sapiens) (UniProt P35367); test: Displacement of [3H]-pyrilamine from human cloned H1 receptor expressed in HEK293 cells at 1 uM by scintillation counting analysis; type: cell-based; procedure, shortened: as §2
Histamine H1 receptor (Homo sapiens), sequence (P35367 whole entry): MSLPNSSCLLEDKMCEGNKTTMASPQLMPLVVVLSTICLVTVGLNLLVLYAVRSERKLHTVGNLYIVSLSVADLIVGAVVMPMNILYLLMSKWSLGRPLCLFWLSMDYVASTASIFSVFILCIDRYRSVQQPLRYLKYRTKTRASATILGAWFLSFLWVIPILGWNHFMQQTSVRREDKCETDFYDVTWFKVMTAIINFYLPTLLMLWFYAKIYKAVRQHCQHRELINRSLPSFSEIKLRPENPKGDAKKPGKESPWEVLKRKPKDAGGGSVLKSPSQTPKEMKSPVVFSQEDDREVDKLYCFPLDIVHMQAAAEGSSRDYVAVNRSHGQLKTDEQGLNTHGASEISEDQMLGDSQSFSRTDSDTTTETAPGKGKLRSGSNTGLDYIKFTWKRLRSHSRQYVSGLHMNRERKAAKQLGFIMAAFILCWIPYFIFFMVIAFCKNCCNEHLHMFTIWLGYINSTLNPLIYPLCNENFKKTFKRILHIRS

D(2) dopamine receptor, sequence (P61169 whole entry): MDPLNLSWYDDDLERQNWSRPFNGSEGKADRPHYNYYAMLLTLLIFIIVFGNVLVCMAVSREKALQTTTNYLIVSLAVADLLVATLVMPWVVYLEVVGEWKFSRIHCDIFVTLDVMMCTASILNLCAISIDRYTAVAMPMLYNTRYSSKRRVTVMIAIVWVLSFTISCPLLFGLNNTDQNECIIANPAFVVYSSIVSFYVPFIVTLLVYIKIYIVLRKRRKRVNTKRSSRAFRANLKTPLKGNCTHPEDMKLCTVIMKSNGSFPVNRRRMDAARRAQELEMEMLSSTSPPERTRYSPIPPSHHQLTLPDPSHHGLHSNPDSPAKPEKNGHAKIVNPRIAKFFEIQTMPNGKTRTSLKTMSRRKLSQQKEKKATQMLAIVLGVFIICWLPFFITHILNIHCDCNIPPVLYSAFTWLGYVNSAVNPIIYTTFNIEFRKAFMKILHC

pKi (D(2) dopamine receptor)	pKi [1]	pKi [2]	pKi [3]	inhibition [4]	inhibition [5]	inhibition [6]	inhibition [7]	inhibition [8]	inhibition [9]	inhibition [10]	inhibition [11]	inhibition [12]	inhibition [13]	Structure (SMILES)
6.98	8.59	7.01	7.15	68%	96%	96%	95%	21%	3%	98%	98%	5%	94%	COc1ccccc1N1CCN(CCCCN2C(=O)NC3(CCc4ccccc43)C2=O)CC1 (stereo unspecified)
6.27	7.92	7.68	7.57	91%	75%	97%	90%	61%	23%	99%	96%	5%	101%	O=C1NC2(CCc3ccccc32)C(=O)N1CCCCN1CCN(c2cccc(Cl)c2)CC1 (stereo unspecified)
7.23	8.66	7.23	7.33	87%	97%	94%	98%	24%	29%	99%	99%	-6%	99%	COc1ccccc1N1CCN(CCCCN2C(=O)NC3(CCCc4ccccc43)C2=O)CC1 (stereo unspecified)
5.96	7.82	7.57	7.43	95%	77%	93%	93%	61%	37%	100%	94%	3%	102%	O=C1NC2(CCCc3ccccc32)C(=O)N1CCCCN1CCN(c2cccc(Cl)c2)CC1 (stereo unspecified)

Reference: ChEMBL document CHEMBL3588770, “Novel spirohydantoin derivative as a potent multireceptor-active antipsychotic and antidepressant agent” (Bioorg Med Chem, 2015)
